{"source": "ChEMBL document CHEMBL3046055", "about": "“Synthesis and herbicidal activity of novel N-(2,2,2)-trifluoroethylpyrazole derivatives” (J Agric Food Chem, 2010)", "key": {"Echinochloa crus-galli [1]": {"tested_on": "Echinochloa crus-galli", "experiment": "Herbicidal activity against Echinochloa crus-galli (barnyard grass) assessed as inhibition of fresh weed plant weights at 300 g ai/ha using pre-emergence treatment protocol under field trials conditions measured 30 days post soil treatment relative to untreated control", "type": "functional", "settings": "720 h", "in_short": "(§1)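 Field pre-emergence trial. Treatments were applied to the soil surface within 24 h after maize planting, at 300, 400, 600 and 800 g a.i. ha^-1. Fresh weight of aerial plant parts was measured 30 days later, and percent inhibition calculated relative to the water-sprayed control.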"}, "Digitaria sanguinalis [2]": {"tested_on": "Digitaria sanguinalis", "experiment": "Herbicidal activity against Digitaria sanguinalis (hairy crabgrass) assessed as inhibition of fresh weed plant weights at 800 g ai/ha using pre-emergence treatment protocol under field trials conditions measured 30 days post soil treatment relative to untreated control", "type": "functional", "settings": "720 h", "in_short": "as §1"}, "Portulaca oleracea [3]": {"tested_on": "Portulaca oleracea", "experiment": "Herbicidal activity against Portulaca oleracea assessed as inhibition of fresh weed plant weights at 400 g ai/ha using pre-emergence treatment protocol under field trials conditions measured 30 days post soil treatment relative to untreated control", "type": "functional", "settings": "720 h", "in_short": "as §1"}, "Convolvulus arvensis [4]": {"tested_on": "Convolvulus arvensis", "experiment": "Herbicidal activity against Convolvulus arvensis assessed as inhibition of fresh weed plant weights at 300 g ai/ha using pre-emergence treatment protocol under field trials conditions measured 30 days post soil treatment relative to untreated control", "type": "functional", "settings": "720 h", "in_short": "as §1"}, "Eleusine indica [5]": {"tested_on": "Eleusine indica", "experiment": "Herbicidal activity against Eleusine indica assessed as inhibition of fresh weed plant weights at 400 g ai/ha using pre-emergence treatment protocol under field trials conditions measured 30 days post soil treatment relative to untreated control", "type": "functional", "settings": "720 h", "in_short": "as §1"}, "Digitaria sanguinalis [6]": {"tested_on": "Digitaria sanguinalis", "experiment": "Herbicidal activity against Digitaria sanguinalis (hairy crabgrass) assessed as inhibition of fresh weed plant weights at 150 g ai/ha using pre-emergence treatment protocol under greenhouse conditions relative to untreated control", "type": "functional", "in_short": "(§2)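 Pre-emergence test in plastic pots kept in a greenhouse at 22-25 °C. Fresh weight of aerial plant parts was measured 20 days later, and percent inhibition calculated relative to water-sprayed controls. Metolachlor served as the positive control. Three replicates were run per concentration.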"}, "Portulaca oleracea [7]": {"tested_on": "Portulaca oleracea", "experiment": "Herbicidal activity against Portulaca oleracea assessed as inhibition of fresh weed plant weights at 800 g ai/ha using pre-emergence treatment protocol under field trials conditions measured 30 days post soil treatment relative to untreated control", "type": "functional", "settings": "720 h", "in_short": "as §1"}, "Echinochloa crus-galli [8]": {"tested_on": "Echinochloa crus-galli", "experiment": "Herbicidal activity against Echinochloa crus-galli (barnyard grass) assessed as inhibition of root growth at […] measured 7 days post treatment", "type": "functional", "parameters": "dose or concentration left out as unconfirmed", "settings": "168 h, read-out: GI"}, "[9]": {"tested_on": "Brassica rapa subsp. oleifera", "experiment": "Toxicity against Brassica rapa subsp. oleifera var. JING GUAN 1 assessed as inhibition of fresh weed plant weights at 600 g ai/ha using pre-emergence treatment protocol under greenhouse conditions relative to untreated control", "type": "organism-based", "settings": "in vivo, other", "in_short": "as §2"}, "Eleusine indica [10]": {"tested_on": "Eleusine indica", "experiment": "Herbicidal activity against Eleusine indica assessed as inhibition of fresh weed plant weights at 600 g ai/ha using pre-emergence treatment protocol under field trials conditions measured 30 days post soil treatment relative to untreated control", "type": "functional", "settings": "720 h", "in_short": "as §1"}, "Portulaca oleracea [11]": {"tested_on": "Portulaca oleracea", "experiment": "Herbicidal activity against Portulaca oleracea assessed as inhibition of fresh weed plant weights at 300 g ai/ha using pre-emergence treatment protocol under greenhouse conditions relative to untreated control", "type": "functional", "in_short": "as §2"}, "Portulaca oleracea [12]": {"tested_on": "Portulaca oleracea", "experiment": "Herbicidal activity against Portulaca oleracea assessed as inhibition of fresh weed plant weights at 600 g ai/ha using pre-emergence treatment protocol under greenhouse conditions relative to untreated control", "type": "functional", "in_short": "as §2"}, "Zea mays [13]": {"tested_on": "Zea mays", "experiment": "Toxicity against Zea mays var. SHEN DAN 17 (maize) assessed induction of crop injury at 600 g ai/ha using pre-emergence treatment protocol under field trials conditions measured 30 days post soil treatment", "type": "organism-based", "settings": "in vivo, other, 720 h", "in_short": "(§3)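 Pre-emergence application to soil surface within 24 h after maize planting, at 300, 400, 600 or 800 g a.i. ha^-1. Fresh weight of aerial plant parts measured 30 days later; percentage inhibition calculated relative to water-sprayed control.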"}, "Echinochloa crus-galli [14]": {"tested_on": "Echinochloa crus-galli", "experiment": "Herbicidal activity against Echinochloa crus-galli (barnyard grass) assessed as inhibition of fresh weed plant weights at 400 g ai/ha using pre-emergence treatment protocol under field trials conditions measured 30 days post soil treatment relative to untreated control", "type": "functional", "settings": "720 h", "in_short": "as §1"}, "Convolvulus arvensis [15]": {"tested_on": "Convolvulus arvensis", "experiment": "Herbicidal activity against Convolvulus arvensis assessed as inhibition of fresh weed plant weights at 800 g ai/ha using pre-emergence treatment protocol under field trials conditions measured 30 days post soil treatment relative to untreated control", "type": "functional", "settings": "720 h", "in_short": "as §1"}, "Eleusine indica [16]": {"tested_on": "Eleusine indica", "experiment": "Herbicidal activity against Eleusine indica assessed as inhibition of fresh weed plant weights at 600 g ai/ha using pre-emergence treatment protocol under greenhouse conditions relative to untreated control", "type": "functional", "in_short": "as §2"}, "Digitaria sanguinalis [17]": {"tested_on": "Digitaria sanguinalis", "experiment": "Herbicidal activity against Digitaria sanguinalis (hairy crabgrass) assessed as inhibition of fresh weed plant weights at 300 g ai/ha using pre-emergence treatment protocol under field trials conditions measured 30 days post soil treatment relative to untreated control", "type": "functional", "settings": "720 h", "in_short": "as §1"}, "Zea mays [18]": {"tested_on": "Zea mays", "experiment": "Toxicity against Zea mays var. SHEN DAN 17 (maize) assessed induction of crop injury at 300 g ai/ha using pre-emergence treatment protocol under field trials conditions measured 30 days post soil treatment", "type": "organism-based", "settings": "in vivo, other, 720 h", "in_short": "as §3"}, "Digitaria sanguinalis [19]": {"tested_on": "Digitaria sanguinalis", "experiment": "Herbicidal activity against Digitaria sanguinalis (hairy crabgrass) assessed as inhibition of fresh weed plant weights at 600 g ai/ha using pre-emergence treatment protocol under field trials conditions measured 30 days post soil treatment relative to untreated control", "type": "functional", "settings": "720 h", "in_short": "as §1"}, "Eleusine indica [20]": {"tested_on": "Eleusine indica", "experiment": "Herbicidal activity against Eleusine indica assessed as inhibition of fresh weed plant weights at 300 g ai/ha using pre-emergence treatment protocol under greenhouse conditions relative to untreated control", "type": "functional", "in_short": "as §2"}, "Echinochloa crus-galli [21]": {"tested_on": "Echinochloa crus-galli", "experiment": "Herbicidal activity against Echinochloa crus-galli (barnyard grass) assessed as inhibition of fresh weed plant weights at 800 g ai/ha using pre-emergence treatment protocol under field trials conditions measured 30 days post soil treatment relative to untreated control", "type": "functional", "settings": "720 h", "in_short": "as §1"}, "Portulaca oleracea [22]": {"tested_on": "Portulaca oleracea", "experiment": "Herbicidal activity against Portulaca oleracea assessed as inhibition of root growth at […] measured 7 days post treatment", "type": "functional", "parameters": "dose or concentration left out as unconfirmed", "settings": "168 h, read-out: GI"}, "Digitaria sanguinalis [23]": {"tested_on": "Digitaria sanguinalis", "experiment": "Herbicidal activity against Digitaria sanguinalis (hairy crabgrass) assessed as inhibition of fresh weed plant weights at 400 g ai/ha using pre-emergence treatment protocol under field trials conditions measured 30 days post soil treatment relative to untreated control", "type": "functional", "settings": "720 h", "in_short": "as §1"}, "Digitaria sanguinalis [24]": {"tested_on": "Digitaria sanguinalis", "experiment": "Herbicidal activity against Digitaria sanguinalis (hairy crabgrass) assessed as inhibition of fresh weed plant weights at 300 g ai/ha using pre-emergence treatment protocol under greenhouse conditions relative to untreated control", "type": "functional", "in_short": "as §2"}, "Convolvulus arvensis [25]": {"tested_on": "Convolvulus arvensis", "experiment": "Herbicidal activity against Convolvulus arvensis assessed as inhibition of fresh weed plant weights at 600 g ai/ha using pre-emergence treatment protocol under field trials conditions measured 30 days post soil treatment relative to untreated control", "type": "functional", "settings": "720 h", "in_short": "as §1"}, "Eleusine indica [26]": {"tested_on": "Eleusine indica", "experiment": "Herbicidal activity against Eleusine indica assessed as inhibition of fresh weed plant weights at 150 g ai/ha using pre-emergence treatment protocol under greenhouse conditions relative to untreated control", "type": "functional", "in_short": "as §2"}, "Digitaria sanguinalis [27]": {"tested_on": "Digitaria sanguinalis", "experiment": "Herbicidal activity against Digitaria sanguinalis (hairy crabgrass) assessed as inhibition of fresh weed plant weights at 600 g ai/ha using pre-emergence treatment protocol under greenhouse conditions relative to untreated control", "type": "functional", "in_short": "as §2"}, "[28]": {"tested_on": "Brassica rapa subsp. oleifera", "experiment": "Toxicity against Brassica rapa subsp. oleifera var. JING GUAN 1 assessed as inhibition of fresh weed plant weights at 300 g ai/ha using pre-emergence treatment protocol under greenhouse conditions relative to untreated control", "type": "organism-based", "settings": "in vivo, other", "in_short": "as §2"}, "Echinochloa crus-galli [29]": {"tested_on": "Echinochloa crus-galli", "experiment": "Herbicidal activity against Echinochloa crus-galli (barnyard grass) assessed as inhibition of fresh weed plant weights at 300 g ai/ha using pre-emergence treatment protocol under greenhouse conditions relative to untreated control", "type": "functional", "in_short": "as §2"}, "Portulaca oleracea [30]": {"tested_on": "Portulaca oleracea", "experiment": "Herbicidal activity against Portulaca oleracea assessed as inhibition of fresh weed plant weights at 300 g ai/ha using pre-emergence treatment protocol under field trials conditions measured 30 days post soil treatment relative to untreated control", "type": "functional", "settings": "720 h", "in_short": "as §1"}}, "data": [{"smiles": "Cc1nn(CC(F)(F)F)c(CS(=O)(=O)C2=NOC(C)(C)C2)c1Cl", "values": [{"measurement": "inhibition at 300 g/ha", "setting": "Echinochloa crus-galli [1]", "value": 100, "unit": "%"}, {"measurement": "inhibition at 800 g/ha", "setting": "Digitaria sanguinalis [2]", "value": 100, "unit": "%"}, {"measurement": "inhibition at 400 g/ha", "setting": "Portulaca oleracea [3]", "value": 85, "unit": "%"}, {"measurement": "inhibition at 300 g/ha", "setting": "Convolvulus arvensis [4]", "value": 14, "unit": "%"}, {"measurement": "inhibition at 400 g/ha", "setting": "Eleusine indica [5]", "value": 98, "unit": "%"}, {"measurement": "inhibition at 150 g/ha", "setting": "Digitaria sanguinalis [6]", "value": 86, "unit": "%"}, {"measurement": "inhibition at 800 g/ha", "setting": "Portulaca oleracea [7]", "value": 100, "unit": "%"}, {"measurement": "inhibition of growth", "setting": "Echinochloa crus-galli [8]", "value": 62, "unit": "%"}, {"measurement": "inhibition (INH)", "setting": "[9]", "value": 11, "unit": "%"}, {"measurement": "inhibition at 600 g/ha", "setting": "Eleusine indica [10]", "value": 98, "unit": "%"}, {"measurement": "inhibition at 300 g/ha", "setting": "Portulaca oleracea [11]", "value": 97, "unit": "%"}, {"measurement": "inhibition at 600 g/ha", "setting": "Portulaca oleracea [12]", "value": 99, "unit": "%"}, {"measurement": "Activity", "setting": "Zea mays [13]", "value": 0, "unit": "%"}, {"measurement": "inhibition at 400 g/ha", "setting": "Echinochloa crus-galli [14]", "value": 100, "unit": "%"}, {"measurement": "inhibition at 800 g/ha", "setting": "Convolvulus arvensis [15]", "value": 40, "unit": "%"}, {"measurement": "inhibition at 600 g/ha", "setting": "Eleusine indica [16]", "value": 100, "unit": "%"}, {"measurement": "inhibition at 300 g/ha", "setting": "Digitaria sanguinalis [17]", "value": 95, "unit": "%"}, {"measurement": "Activity", "setting": "Zea mays [18]", "value": 0, "unit": "%"}, {"measurement": "inhibition at 600 g/ha", "setting": "Digitaria sanguinalis [19]", "value": 100, "unit": "%"}, {"measurement": "inhibition at 300 g/ha", "setting": "Eleusine indica [20]", "value": 99, "unit": "%"}, {"measurement": "inhibition at 800 g/ha", "setting": "Echinochloa crus-galli [21]", "value": 100, "unit": "%"}, {"measurement": "inhibition of growth", "setting": "Portulaca oleracea [22]", "value": 63, "unit": "%"}, {"measurement": "inhibition at 400 g/ha", "setting": "Digitaria sanguinalis [23]", "value": 98, "unit": "%"}, {"measurement": "inhibition at 300 g/ha", "setting": "Digitaria sanguinalis [24]", "value": 97, "unit": "%"}, {"measurement": "inhibition at 600 g/ha", "setting": "Convolvulus arvensis [25]", "value": 27, "unit": "%"}, {"measurement": "inhibition at 150 g/ha", "setting": "Eleusine indica [26]", "value": 97, "unit": "%"}, {"measurement": "inhibition at 600 g/ha", "setting": "Digitaria sanguinalis [27]", "value": 100, "unit": "%"}, {"measurement": "inhibition (INH)", "setting": "[28]", "value": 12, "unit": "%"}, {"measurement": "inhibition at 300 g/ha", "setting": "Echinochloa crus-galli [29]", "value": 100, "unit": "%"}, {"measurement": "inhibition at 300 g/ha", "setting": "Portulaca oleracea [30]", "value": 80, "unit": "%"}]}]}
